How the values were obtained:
Format in all cases: toxicity, cell-based
[1] = tested on: HEK-293T; test: Incucyte cell viability with HEK293T; conditions: human, 10 µM, compound concentration 10 uM; further: filed as whole numbers so only -1 and 0 and 1 occur
[2] = tested on: Fibroblast; test: Incucyte cell viability with human fibroblast; conditions: 10 µM, compound concentration 10 uM; further: filed as whole numbers so only -1 and 0 and 1 occur
[3] = tested on: HEK-293T; test: Multiplex assay against HEK293T; conditions: human;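 on Population Tubulin-Different-Phenotype (%): share of the cells with healthy nuclei that show this phenotype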
Procedure, shortened: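 Imaging took place on a CQ1 microscope at 37°C and 5% CO2 once compound had been added to live cells stained at seeding with Hoechst33342, BioTracker Green Microtubule Cytoskeleton Dye, MitoTracker Red and Annexin V Alexa Fluor 680. CellPathfinder machine-learning gating classed cells as Hoechst high-intensity objects or normal cells, classed normal cells as having healthy, pyknosed or fragmented nuclei, and classed pyknosed cells as mitotic or apoptotic. Tubulin, mitochondrial-mass and membrane-permeability phenotypes are per cents of the healthy-nucleus cells.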

[4] = 6 h, replicate number 1, timepoint 6 hours
[5] = 12 h, replicate number 1, timepoint 12 hours
[6] = 18 h, replicate number 1, timepoint 18 hours
[7] = 24 h, replicate number 1, timepoint 24 hours
[8] = 12 h, 1 µM, compound concentration 1 uM, replicate 1
[9] = 12 h, 1 µM, compound concentration 1 uM, replicate 2
[10] = 12 h, 10 µM, compound concentration 10 uM, replicate 1
[11] = 12 h, 10 µM, compound concentration 10 uM, replicate 2
[12] = 24 h, 1 µM, compound concentration 1 uM, replicate 1
[13] = 24 h, 1 µM, compound concentration 1 uM, replicate 2
[14] = 24 h, 10 µM, compound concentration 10 uM, replicate 1
[15] = 24 h, 10 µM, compound concentration 10 uM, replicate 2

Compound: CN(C)C/C=C/C(=O)Nc1cc2c(Nc3ccc(F)c(Cl)c3)ncnc2cc1O[C@H]1CCOC1.O=C(O)/C=C\C(=O)O.O=C(O)/C=C\C(=O)O [AFATINIB DIMALEATE]
- Growth Rate [1, 4]: 0
- Growth Rate [1, 5]: 0
- Growth Rate [1, 6]: 0
- Growth Rate [1, 7]: 0
- Growth Rate ([2]; 0 h, replicate number 1, timepoint 0 hours): 0
- Growth Rate ([2]; 0 h, replicate number 2, timepoint 0 hours): 1
- Growth Rate [2, 4]: 0
- Growth Rate [2, 5]: 0
- Growth Rate [2, 6]: 0
- Growth Rate [2, 7]: 0
- Population Apoptotic (%) [3, 8]: 26%
- Population Fragmented Nuclei (%) [3, 8]: 23%
- Population Healthy Nuclei (%) [3, 8]: 54%
- Population Hoechst High Intensity Objects (%) [3, 8]: 15%
- Population Membrane Permeable-Phenotype (%) [3, 8]: 5%
- Population Mitochondria Different-Phenotype (%) [3, 8]: 4%
- Population Mitotic Cells (%) [3, 8]: 73%
- Population Normal (%) [3, 8]: 84%
- Population Pyknosed Nuclei (%) [3, 8]: 22%
- Population Tubulin-Different-Phenotype (%) [3, 8]: 5%
- Total Cell Count [3, 8]: 581
- Population Apoptotic (%) [3, 9]: 16%
- Population Fragmented Nuclei (%) [3, 9]: 6%
- Population Healthy Nuclei (%) [3, 9]: 87%
- Population Hoechst High Intensity Objects (%) [3, 9]: 3%
- Population Membrane Permeable-Phenotype (%) [3, 9]: 4%
- Population Mitochondria Different-Phenotype (%) [3, 9]: 13%
- Population Mitotic Cells (%) [3, 9]: 83%
- Population Normal (%) [3, 9]: 96%
- Population Pyknosed Nuclei (%) [3, 9]: 5%
- Population Tubulin-Different-Phenotype (%) [3, 9]: 10%
- Total Cell Count [3, 9]: 1304
- Population Apoptotic (%) [3, 10]: 23%
- Population Fragmented Nuclei (%) [3, 10]: 17%
- Population Healthy Nuclei (%) [3, 10]: 32%
- Population Hoechst High Intensity Objects (%) [3, 10]: 18%
- Population Membrane Permeable-Phenotype (%) [3, 10]: 17%
- Population Mitochondria Different-Phenotype (%) [3, 10]: 35%
- Population Mitotic Cells (%) [3, 10]: 76%
- Population Normal (%) [3, 10]: 81%
- Population Pyknosed Nuclei (%) [3, 10]: 50%
- Population Tubulin-Different-Phenotype (%) [3, 10]: 82%
- Total Cell Count [3, 10]: 647
- Population Apoptotic (%) [3, 11]: 17%
- Population Fragmented Nuclei (%) [3, 11]: 3%
- Population Healthy Nuclei (%) [3, 11]: 53%
- Population Hoechst High Intensity Objects (%) [3, 11]: 4%
- Population Membrane Permeable-Phenotype (%) [3, 11]: 9%
- Population Mitochondria Different-Phenotype (%) [3, 11]: 64%
- Population Mitotic Cells (%) [3, 11]: 82%
- Population Normal (%) [3, 11]: 96%
- Population Pyknosed Nuclei (%) [3, 11]: 42%
- Population Tubulin-Different-Phenotype (%) [3, 11]: 97%
- Total Cell Count [3, 11]: 999
- Population Apoptotic (%) [3, 12]: 25%
- Population Fragmented Nuclei (%) [3, 12]: 17%
- Population Healthy Nuclei (%) [3, 12]: 71%
- Population Hoechst High Intensity Objects (%) [3, 12]: 10%
- Population Membrane Permeable-Phenotype (%) [3, 12]: 6%
- Population Mitochondria Different-Phenotype (%) [3, 12]: 3%
- Population Mitotic Cells (%) [3, 12]: 74%
- Population Normal (%) [3, 12]: 89%
- Population Pyknosed Nuclei (%) [3, 12]: 11%
- Population Tubulin-Different-Phenotype (%) [3, 12]: 7%
- Total Cell Count [3, 12]: 598
- Population Apoptotic (%) [3, 13]: 12%
- Population Fragmented Nuclei (%) [3, 13]: 20%
- Population Healthy Nuclei (%) [3, 13]: 76%
- Population Hoechst High Intensity Objects (%) [3, 13]: 3%
- Population Membrane Permeable-Phenotype (%) [3, 13]: 4%
- Population Mitotic Cells (%) [3, 13]: 87%
- Population Normal (%) [3, 13]: 96%
- Population Pyknosed Nuclei (%) [3, 13]: 3%
- Population Tubulin-Different-Phenotype (%) [3, 13]: 9%
- Total Cell Count [3, 13]: 2098
- Population Apoptotic (%) [3, 14]: 39%
- Population Fragmented Nuclei (%) [3, 14]: 23%
- Population Healthy Nuclei (%) [3, 14]: 34%
- Population Hoechst High Intensity Objects (%) [3, 14]: 19%
- Population Membrane Permeable-Phenotype (%) [3, 14]: 10%
- Population Mitochondria Different-Phenotype (%) [3, 14]: 58%
- Population Mitotic Cells (%) [3, 14]: 60%
- Population Normal (%) [3, 14]: 80%
- Population Pyknosed Nuclei (%) [3, 14]: 42%
- Population Tubulin-Different-Phenotype (%) [3, 14]: 77%
- Total Cell Count [3, 14]: 637
- Population Apoptotic (%) [3, 15]: 25%
- Population Fragmented Nuclei (%) [3, 15]: 12%
- Population Healthy Nuclei (%) [3, 15]: 55%
- Population Hoechst High Intensity Objects (%) [3, 15]: 9%
- Population Membrane Permeable-Phenotype (%) [3, 15]: 6%
- Population Mitochondria Different-Phenotype (%) [3, 15]: 69%
- Population Mitotic Cells (%) [3, 15]: 74%
- Population Normal (%) [3, 15]: 90%
- Population Pyknosed Nuclei (%) [3, 15]: 32%
- Population Tubulin-Different-Phenotype (%) [3, 15]: 90%
- Total Cell Count [3, 15]: 1048

From ChEMBL document CHEMBL4689842, “EUbOPEN Chemogenomics Library wave 1” (2021)
